# Results taken from article PMC3082038 (Cancer Chemotherapy and Pharmacology, 2010).
# Assays:
# plasma VEGF = assay: Angiogenesis-related factor: plasma VEGF; assay type: in vivo, human
# Summary of the method: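 Plasma and urine were collected from patients before treatment and after day 8 and day 28 of oral test compound dosing, and analysed at a central commercial laboratory. ELISA kits were used for human VEGF (plasma and urine), ELAM-1, VCAM-1 and soluble t-PA. Soluble PAI-1 was measured by latex photometric immunoassay. Values are reported as median (range) per time point.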
# solid tumors = assay: Antitumor effect; assay type: in vivo, human
smiles,measurement,setting,value
"Cc1[nH]c(/C=C2\C(=O)Nc3ccccc32)c(C)c1CCC(=O)O [TSU-68, (Z)-5-[(1,2-dihydro-2-oxo-3H-indol-3-ylidene)methyl]-2,4-dimethyl-1H-pyrrole-3-propanoic acid]",Change of plasma VEGF at day 28 compared to baseline,"plasma VEGF; PD patients (13 pts.), Wilcoxon signed rank-sum test",significantly increasing
same,"Plasma VEGF, median","plasma VEGF; day 8, 23 patients",55 pg/mL
same,"Plasma VEGF, range","plasma VEGF; day 8, 23 patients",<31 to 278 pg/mL
same,"Plasma VEGF, median","plasma VEGF; day 28, 22 patients",63 pg/mL
same,"Plasma VEGF, range","plasma VEGF; day 28, 22 patients",<31 to 270 pg/mL
same,NC patients,solid tumors; 10/23 evaluable patients,43.5%
same,Tumor control rate,solid tumors; 10/23 patients,43.5%
same,PR patient,solid tumors; 23 evaluable patients,not found
same,TTP (time to progression),"solid tumors; Pt 1, Cervical ca., b.i.d. 200 mg/m^2 (800 mg/day)",162 days
same,TTP (time to progression),"solid tumors; Pt 2, NSCLC, b.i.d. 200 mg/m^2 (800 mg/day)",64 days
same,TTP (time to progression),"solid tumors; Pt 4, SCLC, b.i.d. 400 mg/m^2 (1,200 mg/day)",≥ 29 days
same,TTP (time to progression),"solid tumors; Pt 8, Cholecystis ca., b.i.d. 400 mg/m^2 (1,200 mg/day)",61 days
same,TTP (time to progression),"solid tumors; Pt 9, NSCLC, b.i.d. 400 mg/m^2 (1,200 mg/day)",≥ 29 days
same,TTP (time to progression),"solid tumors; Pt 14, Soft tissue sa., t.i.d. 200 mg/m^2 (600 mg/day)",≥ 254 days
same,TTP (time to progression),"solid tumors; Pt 17, NSCLC, t.i.d. 200 mg/m^2 (1,200 mg/day)",65 days
same,TTP (time to progression),"solid tumors; Pt 19, NSCLC, t.i.d. 400 mg/m^2 (2,400 mg/day)",≥ 28 days
same,TTP (time to progression),"solid tumors; Pt 20, Colon ca., t.i.d. 400 mg/m^2 (1,800 mg/day)",≥ 217 days
same,TTP (time to progression),"solid tumors; Pt 23, Colon ca., t.i.d. 400 mg/m^2 (1,800 mg/day)",≥ 28 days
same,Median survival period,solid tumors; all dose levels,218 days
same,Median time to progression,solid tumors; all dose levels,28 days
